Assay results taken from ChEMBL document CHEMBL1131103, “Synthesis and biological evaluation of 2-acyl analogues of paclitaxel (Taxol)” (J Med Chem, 1998).

What was measured:
[1] = system: Panel ovarian (Carcinoma cell lines); assay: Cytotoxic activity was measured against human Ovarian carcinoma cell lines; format: functional, cell-based
Method in brief: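 Ovarian carcinoma line 1A9, a subclone of A2780, grown as monolayers in 96-well plates for 96 h at 37 °C, 5% CO₂. Cell protein quantitated (Skehan method). IC₅₀ = concentration inhibiting the increase in cell protein by 50%.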

[2] = system: Panel colon (Carcinoma cell lines); assay: Cytotoxic activity was measured against human colon carcinoma cell lines; format: functional, cell-based
Method in brief: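 HCT116 colon carcinoma monolayers in 96-well plates, 48 h at 37 °C under 5% CO₂. Cell protein measured. IC₅₀ = concentration giving 50% inhibition of the increase in cell protein.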

Bos taurus [3] = organism: Bos taurus; assay: Polymerizing activity of microtubule protein against the twice cycled microtubule protein; format: functional
Method in brief: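 Twice-cycled microtubule protein, stored in liquid nitrogen, at 1.0 mg/mL final in 0.1 M MES, 1 mM EGTA, 0.5 mM MgCl₂, pH 6.6, 37 °C, no GTP. Compound at 2.5, 5.0 and 10 µM. Absorbance read every 10 s and initial linear slopes taken. EC0.01 = interpolated concentration giving an initial slope of 0.01 A unit/min.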

ptx-10/22 = assay: Relative resistance was measured against human paclitaxel-resistant cell lines; format: functional, cell-based; details: 1A9(PTX22)
Burkitts lymphoma cell = assay: Cytotoxic activity against was measured human Burkitt lymphoma cell lines.; format: functional, cell-based
Method in brief: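 CA46 Burkitt lymphoma cells in 5.0-mL suspension culture, counted after 24 h at 37 °C under 5% CO₂. IC₅₀ = drug concentration halving the increase in cell number. Highest concentration 100 nM. At least two independent experiments.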

Bos taurus [4] = organism: Bos taurus; assay: Polymerizing activity of tubulin in glutamate against bovine brain tubulin homogenate was measured at 0.4 M concentrations; format: functional
Method in brief: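 Purified, electrophoretically homogeneous bovine brain tubulin assembled at room temperature without GTP or Mg²⁺ in 0.4 M monosodium glutamate (from 2 M stock, pH 6.6). Polymer pelleted by centrifugation. IC₅₀ = drug concentration lowering supernatant protein by 50% versus no-drug control. Up to 40 µM. At least three independent experiments, or at least two where IC₅₀ exceeded 40 µM.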

Bos taurus [5] = organism: Bos taurus; assay: Polymerizing activity of tubulin in glutamate against bovine brain tubulin homogenate was measured at 0.8M concentrations; format: functional
Method in brief: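 Bovine brain tubulin, purified to electrophoretic homogeneity, in 0.8 M monosodium glutamate (from 2 M stock, pH 6.6), room temperature, no GTP. Polymer removed by centrifugation. IC₅₀ = concentration reducing supernatant protein by 50% relative to drug-free control. Maximum 40 µM. At least three independent experiments, or at least two for IC₅₀ over 40 µM.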

| Compound | IC50 [1] | IC50 [2] | EC0.01 (relative to paclitaxel) (Bos taurus [3]) | relative resistance (ptx-10/22) | IC50 (Burkitts lymphoma cell) | IC50 (Bos taurus [4]) | IC50 (Bos taurus [5]) |
| --- | --- | --- | --- | --- | --- | --- | --- |
| CC(=O)O[C@H]1C(=O)[C@@]2(C)[C@H]([C@H](OC(=O)c3cc(F)ccc3F)[C@]3(O)C[C@H](OC(=O)[C@H](O)[C@@H](NC(=O)c4ccccc4)c4ccccc4)C(C)=C1C3(C)C)[C@]1(OC(C)=O)CO[C@@H]1C[C@@H]2O | 0.67 relative to paclitaxel | 0.44 relative to paclitaxel | 0.34 | 0.57 | 0.67 relative to paclitaxel | 0.29 relative to paclitaxel |  |
| CC(=O)O[C@H]1C(=O)[C@@]2(C)[C@H]([C@H](OC(=O)c3ccccc3N=[N+]=[N-])[C@]3(O)C[C@H](OC(=O)[C@H](O)[C@@H](NC(=O)c4ccccc4)c4ccccc4)C(C)=C1C3(C)C)[C@]1(OC(C)=O)CO[C@@H]1C[C@@H]2O | 0.77 relative to paclitaxel | 0.36 relative to paclitaxel | 0.7 | 0.67 |  | 0.38 relative to paclitaxel |  |
| CC(=O)O[C@H]1C(=O)[C@@]2(C)[C@H]([C@H](OC(=O)c3cccc(C#N)c3)[C@]3(O)C[C@H](OC(=O)[C@H](O)[C@@H](NC(=O)c4ccccc4)c4ccccc4)C(C)=C1C3(C)C)[C@]1(OC(C)=O)CO[C@@H]1C[C@@H]2O | 0.32 relative to paclitaxel | 1.1 relative to paclitaxel | 1 | 1.3 |  | 0.63 relative to paclitaxel |  |
| CC(=O)O[C@H]1C(=O)[C@@]2(C)[C@H]([C@H](OC(=O)c3cccc(C(F)(F)F)c3)[C@]3(O)C[C@H](OC(=O)[C@H](O)[C@@H](NC(=O)c4ccccc4)c4ccccc4)C(C)=C1C3(C)C)[C@]1(OC(C)=O)CO[C@@H]1C[C@@H]2O | 1.4 relative to paclitaxel | 3 relative to paclitaxel | 1.3 |  | 0.67 relative to paclitaxel | > 1.7 relative to paclitaxel | 6.7 relative to paclitaxel |
| COc1cc(C(=O)O[C@H]2[C@@H]3[C@]4(OC(C)=O)CO[C@@H]4C[C@H](O)[C@@]3(C)C(=O)[C@H](OC(C)=O)C3=C(C)[C@@H](OC(=O)[C@H](O)[C@@H](NC(=O)c4ccccc4)c4ccccc4)C[C@]2(O)C3(C)C)cc(OC)c1OC | > 48 relative to paclitaxel | 110 relative to paclitaxel | 32 |  | > 3.3 relative to paclitaxel | > 1.7 relative to paclitaxel | > 8.9 relative to paclitaxel |
| CC(=O)O[C@H]1C(=O)[C@@]2(C)[C@H]([C@H](OC(=O)c3cccc(N=[N+]=[N-])c3)[C@]3(O)C[C@H](OC(=O)[C@H](O)[C@@H](NC(=O)c4ccccc4)c4ccccc4)C(C)=C1C3(C)C)[C@]1(OC(C)=O)CO[C@@H]1C[C@@H]2O | 0.18 relative to paclitaxel | 1.4 relative to paclitaxel | 0.37 | 0.27 | 0.17 relative to paclitaxel | 0.2 relative to paclitaxel |  |
| CC(=O)O[C@H]1C(=O)[C@@]2(C)[C@H]([C@H](OC(=O)c3cccc(Cl)c3)[C@]3(O)C[C@H](OC(=O)[C@H](O)[C@@H](NC(=O)c4ccccc4)c4ccccc4)C(C)=C1C3(C)C)[C@]1(OC(C)=O)CO[C@@H]1C[C@@H]2O | 0.05 relative to paclitaxel | 1.7 relative to paclitaxel | 0.92 | 2.9 | 0.67 relative to paclitaxel | 0.3 relative to paclitaxel |  |
| COc1cccc(C(=O)O[C@H]2[C@@H]3[C@]4(OC(C)=O)CO[C@@H]4C[C@H](O)[C@@]3(C)C(=O)[C@H](OC(C)=O)C3=C(C)[C@@H](OC(=O)[C@H](O)[C@@H](NC(=O)c4ccccc4)c4ccccc4)C[C@]2(O)C3(C)C)c1 | 0.095 relative to paclitaxel | 0.35 relative to paclitaxel | 0.5 | 0.71 | 0.27 relative to paclitaxel | 0.22 relative to paclitaxel |  |
| CC(=O)O[C@H]1C(=O)[C@@]2(C)[C@H]([C@H](OC(=O)c3cc([N+](=O)[O-])cc([N+](=O)[O-])c3)[C@]3(O)C[C@H](OC(=O)[C@H](O)[C@@H](NC(=O)c4ccccc4)c4ccccc4)C(C)=C1C3(C)C)[C@]1(OC(C)=O)CO[C@@H]1C[C@@H]2O | 20 relative to paclitaxel | 3.1 relative to paclitaxel | 4.2 |  | 2.3 relative to paclitaxel | > 1.7 relative to paclitaxel | > 8.9 relative to paclitaxel |
| CC(=O)O[C@H]1C(=O)[C@@]2(C)[C@H]([C@H](OC(=O)c3cccc(F)c3F)[C@]3(O)C[C@H](OC(=O)[C@H](O)[C@@H](NC(=O)c4ccccc4)c4ccccc4)C(C)=C1C3(C)C)[C@]1(OC(C)=O)CO[C@@H]1C[C@@H]2O | 14 relative to paclitaxel | 0.55 relative to paclitaxel | 0.8 |  |  | > 1.7 relative to paclitaxel | > 8.9 relative to paclitaxel |
| CC(=O)O[C@H]1C(=O)[C@@]2(C)[C@H]([C@H](OC(=O)c3cc(F)cc(F)c3)[C@]3(O)C[C@H](OC(=O)[C@H](O)[C@@H](NC(=O)c4ccccc4)c4ccccc4)C(C)=C1C3(C)C)[C@]1(OC(C)=O)CO[C@@H]1C[C@@H]2O | 0.12 relative to paclitaxel | 0.36 relative to paclitaxel | 0.6 | 1.1 |  | 0.29 relative to paclitaxel |  |
| CC(=O)O[C@H]1C(=O)[C@@]2(C)[C@H]([C@H](OC(=O)c3ccc(Cl)cc3)[C@]3(O)C[C@H](OC(=O)[C@H](O)[C@@H](NC(=O)c4ccccc4)c4ccccc4)C(C)=C1C3(C)C)[C@]1(OC(C)=O)CO[C@@H]1C[C@@H]2O | 7.6 relative to paclitaxel |  |  |  | 1.3 relative to paclitaxel | > 1.7 relative to paclitaxel | > 8.9 relative to paclitaxel |
| CC(=O)O[C@H]1C(=O)[C@@]2(C)[C@H]([C@H](OC(=O)c3cc(Cl)cc(Cl)c3)[C@]3(O)C[C@H](OC(=O)[C@H](O)[C@@H](NC(=O)c4ccccc4)c4ccccc4)C(C)=C1C3(C)C)[C@]1(OC(C)=O)CO[C@@H]1C[C@@H]2O | 0.38 relative to paclitaxel | 0.51 relative to paclitaxel | 0.44 | 0.48 | 0.67 relative to paclitaxel | 0.91 relative to paclitaxel |  |
| CC(=O)O[C@H]1C(=O)[C@@]2(C)[C@H]([C@H](OC(=O)c3cccc(Br)c3)[C@]3(O)C[C@H](OC(=O)[C@H](O)[C@@H](NC(=O)c4ccccc4)c4ccccc4)C(C)=C1C3(C)C)[C@]1(OC(C)=O)CO[C@@H]1C[C@@H]2O | 0.32 relative to paclitaxel | 0.32 relative to paclitaxel | 0.8 | 0.42 |  | 0.24 relative to paclitaxel |  |
| COc1cccc(C(=O)O[C@H]2[C@@H]3[C@]4(OC(C)=O)CO[C@@H]4C[C@H](O)[C@@]3(C)C(=O)[C@H](OC(C)=O)C3=C(C)[C@@H](OC(=O)[C@H](O)[C@@H](NC(=O)c4ccccc4)c4ccccc4)C[C@]2(O)C3(C)C)c1OC | > 48 relative to paclitaxel | 59 relative to paclitaxel | > 270 |  | > 3.3 relative to paclitaxel | > 1.7 relative to paclitaxel | > 8.9 relative to paclitaxel |
| COc1ccc(OC)c(C(=O)O[C@H]2[C@@H]3[C@]4(OC(C)=O)CO[C@@H]4C[C@H](O)[C@@]3(C)C(=O)[C@H](OC(C)=O)C3=C(C)[C@@H](OC(=O)[C@H](O)[C@@H](NC(=O)c4ccccc4)c4ccccc4)C[C@]2(O)C3(C)C)c1 | 0.12 relative to paclitaxel | 0.14 relative to paclitaxel | 0.5 | 0.76 | 0.67 relative to paclitaxel | 0.2 relative to paclitaxel |  |
| CC(=O)O[C@H]1C(=O)[C@@]2(C)[C@H]([C@H](OC(=O)c3ccc(O)cc3)[C@]3(O)C[C@H](OC(=O)[C@H](O)[C@@H](NC(=O)c4ccccc4)c4ccccc4)C(C)=C1C3(C)C)[C@]1(OC(C)=O)CO[C@@H]1C[C@@H]2O | 31 relative to paclitaxel | 52 relative to paclitaxel | 19 |  | 3 relative to paclitaxel | > 1.7 relative to paclitaxel | > 8.9 relative to paclitaxel |
| CC(=O)O[C@H]1C(=O)[C@@]2(C)[C@H]([C@H](OC(=O)c3ccc(Cl)c(Cl)c3)[C@]3(O)C[C@H](OC(=O)[C@H](O)[C@@H](NC(=O)c4ccccc4)c4ccccc4)C(C)=C1C3(C)C)[C@]1(OC(C)=O)CO[C@@H]1C[C@@H]2O | 1 relative to paclitaxel | 0.77 relative to paclitaxel | 0.76 | 0.27 |  | 0.41 relative to paclitaxel |  |
